Experimental findings from the array DNA melting data of Ke et al. (doi:10.1101/2024.01.08.574731) are described below.

Data set [1] is described as follows: folding enthalpy; higher = less favourable; fluorescence melt of hairpins on a sequencing array, two-state fit. The conditions noted are these: sodium 0.088 M. The gist of the method:
(§1)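 On a sequenced MiSeq flow cell, library hairpins with annealed Cy3 and quencher oligos were imaged for Cy3 fluorescence in 2.5 °C steps up to 60 °C, in 50 mM Na-HEPES pH 8.0, 25 mM NaCl. Normalisation used pre-quench Cy3 and control constructs. Bootstrapped two-state fits gave melting temperature and folding enthalpy, combined by inverse variance across four replicates and with fitted temperatures raised by 9.35 °C to match UV melts.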

Data set [2] can be described thus: melting temperature; fluorescence melt of hairpins on a sequencing array, two-state fit, raised by 9.35 °C to match UV melts. The conditions noted are these: sodium 0.088 M. The gist of the method: as §1

Consider GAAATCCGAAAGGAATTC (((.(((....))).))), for which, in data set [1], the folding enthalpy was -28.1 kcal/mol. The Tm in data set [2] is 40.9 °C.

Consider GAAATCGGAAACGACTTC (((.(((....))).))), for which, in data set [1], the folding enthalpy is -24.8 kcal/mol. The Tm in data set [2] is 32.4 °C.

On to GAAATCGGAAACGGTTTC ((((.((....)).)))), for which the folding enthalpy in data set [1] was -31.6 kcal/mol. Moreover, the Tm in data set [2] came out at 46.5 °C.

Turning to GAAATGAAAATTTC (((((....))))), the folding enthalpy in data set [1] was -12.2 kcal/mol. Moreover, the Tm in data set [2] turned out to be 30.1 °C.

Consider GAAATGCGAAAGCACTTC (((.(((....))).))), for which the folding enthalpy in data set [1] is -17.1 kcal/mol. Also, in data set [2], the Tm worked out at 40.7 °C.

On to GAAATGCGAAAGCATTC (((.(((....)))))), for which the folding enthalpy in data set [1] was -10.9 kcal/mol. The Tm in data set [2] stood at 45.6 °C.

With GAAATGGCGAAAGCCTTC (((..(((....)))))), in data set [1], the folding enthalpy is -7.87 kcal/mol. For the same sequence, the Tm in data set [2] worked out at 23 °C.

With GAAATGGGAAACCATTTC (((((((....))))))), the folding enthalpy in data set [1] was -37.5 kcal/mol. Moreover, in data set [2], the Tm is 53.9 °C.

GAACAAGAAATTGTTC ((((((....)))))): the folding enthalpy in data set [1] is -26.4 kcal/mol. Moreover, in data set [2], the Tm amounted to 45.1 °C.

Regarding GAACACGAAAGTGATTC ((((((....))).))), the folding enthalpy in data set [1] was -18.1 kcal/mol. In data set [2], the Tm amounted to 37.2 °C.

With GAACACGAAAGTGCGTTC ((((((....)))..))), the folding enthalpy in data set [1] was -13 kcal/mol. Moreover, in data set [2], the Tm worked out at 31.2 °C.

As for GAACACGAAAGTGTCTTC ((((((....)))..))), the folding enthalpy in data set [1] was -24.3 kcal/mol. For the same sequence, the Tm in data set [2] was 52.8 °C.

Consider GAACACGAAAGTGTGTTC ((((((....)))..))), for which, in data set [1], the folding enthalpy was -17.8 kcal/mol. In addition, in data set [2], the Tm was 50 °C.

For GAACACGGAAACGTGTCC (.(((((....))))).), the folding enthalpy in data set [1] is -11.2 kcal/mol. Moreover, the Tm in data set [2] came to 45.2 °C.

GAACATGGAAACGTGTTC (((((.(....).))))): the folding enthalpy in data set [1] is -40.1 kcal/mol. The Tm in data set [2] amounted to 44.8 °C.

On to GAACCCGAAAGGGACTTC ((((((....)))..))), for which the folding enthalpy in data set [1] was -20.2 kcal/mol. In addition, the Tm in data set [2] is 42.9 °C.

As to GAACCCGAAAGGGATTC ((((((....))).))), the folding enthalpy in data set [1] is -14.4 kcal/mol. In addition, the Tm in data set [2] was determined as 46.4 °C.

GAACCCGAAAGGGCTTTC ((((((....)))..))): in data set [1], the folding enthalpy was -10.4 kcal/mol. The Tm in data set [2] is 33.8 °C.

As to GAACCCGAAAGGGTCTTC ((((((....)))..))), in data set [1], the folding enthalpy is -22.8 kcal/mol. Also, in data set [2], the Tm amounted to 61.9 °C.

For the sequence GAACCTGGAAACAGGTCC (.(((((....))))).), in data set [1], the folding enthalpy was -15.9 kcal/mol. Also, the Tm in data set [2] was found to be 40.9 °C.

Regarding GAACCTGGAAACAGGTTC (((((((....))))))), in data set [1], the folding enthalpy was -36.9 kcal/mol. The Tm in data set [2] turned out to be 65.5 °C.

Regarding GAACGACGAAAGTCTTC (((.(((....)))))), the folding enthalpy in data set [1] was -15.3 kcal/mol. The Tm in data set [2] was determined as 34.8 °C.

In the case of GAACGCCGAAAGGCATTC (((.(((....))).))), the folding enthalpy in data set [1] is -17.8 kcal/mol. Also, the Tm in data set [2] was found to be 43.3 °C.

Turning to GAACGCCGAAAGGCTTTC (((.(((....))).))), the folding enthalpy in data set [1] is -17.9 kcal/mol. For the same sequence, the Tm in data set [2] is 44.2 °C.

Turning to GAACGCGAAAGCGGGTTC ((((((....)))..))), the folding enthalpy in data set [1] is -11.9 kcal/mol. Further, the Tm in data set [2] is 47.1 °C.

Turning to GAACGCGAAAGCGTATTC ((((((....)))..))), the folding enthalpy in data set [1] is -7.69 kcal/mol. In addition, in data set [2], the Tm came to 35.8 °C.

In the case of GAACGCGAAAGCGTCTTC ((((((....)))..))), the folding enthalpy in data set [1] is -21.6 kcal/mol. Besides, in data set [2], the Tm was 62.6 °C.

Regarding GAACGCGAAAGCGTTTC ((((((....))).))), the folding enthalpy in data set [1] was -10.7 kcal/mol. In addition, the Tm in data set [2] came out at 57.7 °C.

Take GAACGGCCGAAAGGCTTC (((..(((....)))))): in data set [1], the folding enthalpy is -7.62 kcal/mol. Also, in data set [2], the Tm was found to be 21.1 °C.

GAACGGGGAAACCCGTTC (((((((....))))))): the folding enthalpy in data set [1] was -34.2 kcal/mol. Also, the Tm in data set [2] was 67.9 °C.

With GAACGTGAAAACGTTC ((((((....)))))), the folding enthalpy in data set [1] is -34 kcal/mol. The Tm in data set [2] was 58.1 °C.

As to GAACGTGGAAACACGCTC ((.((((....)))).)), the folding enthalpy in data set [1] was -18.2 kcal/mol. For the same sequence, the Tm in data set [2] came to 44 °C.

For GAACGTGGAAACACGTTC (((((((....))))))), the folding enthalpy in data set [1] is -31.6 kcal/mol. Also, the Tm in data set [2] was 66.3 °C.

For GAACTCGGAAACAAGTTC (((((.(....).))))), the folding enthalpy in data set [1] is -22.7 kcal/mol. The Tm in data set [2] was 34 °C.

Regarding GAACTCGGAAACGAATTC (((.(((....))).))), the folding enthalpy in data set [1] is -27.5 kcal/mol. In data set [2], the Tm was 31.7 °C.

GAACTGCGAAAGCACTTC (((.(((....))).))): in data set [1], the folding enthalpy is -10.9 kcal/mol. Besides, the Tm in data set [2] came to 28.4 °C.
